sPLA2-III inh: Inhibits HGIII-sPLA2 liposome hydrolysis, primary screen. Q9NZ20. QFRET BODIPY PC-A2 liposome hydrolysis, fluorescence. inhibition, % at 12.2 µM. 370,000 tested, 0.56% active. AID 743126;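 active means inhibition above mean plus 3 SD of compounds lying within the high and low control bounds, cut at about 19% in these data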;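 further: 0% = median of test compound wells and 100% = no enzyme DMSO wells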
Target sequence (Q9NZ20 whole entry, looked up): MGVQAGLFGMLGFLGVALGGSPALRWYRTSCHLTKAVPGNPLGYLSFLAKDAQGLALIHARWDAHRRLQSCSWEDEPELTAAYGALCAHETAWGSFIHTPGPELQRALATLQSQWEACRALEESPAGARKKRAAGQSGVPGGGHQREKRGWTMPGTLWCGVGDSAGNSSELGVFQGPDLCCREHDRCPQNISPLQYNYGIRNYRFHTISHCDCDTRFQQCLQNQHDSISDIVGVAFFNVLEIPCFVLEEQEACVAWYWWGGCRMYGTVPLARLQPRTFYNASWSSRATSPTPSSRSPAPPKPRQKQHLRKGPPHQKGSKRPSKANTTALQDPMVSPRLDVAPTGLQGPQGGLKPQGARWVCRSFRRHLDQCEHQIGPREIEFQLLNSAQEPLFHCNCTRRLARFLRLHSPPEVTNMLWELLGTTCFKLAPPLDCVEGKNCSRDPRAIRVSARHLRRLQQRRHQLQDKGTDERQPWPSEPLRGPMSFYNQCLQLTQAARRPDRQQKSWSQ
Granule exo inh: blocks lytic granule exocytosis; TALL-104 LAMP-1 surface exposure, flow cytometry; cells stimulated with thapsigargin and PMA; inhibition, % at 10 µM; 360,000 tested, 0.66% active; AID 651702;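 active means inhibition above about 55%, limit read from the data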
Bfl-1 A1 inh: inhibitors of the anti-apoptotic protein A1, read as caspase activation; 330,000 tested, 0.066% active; MEF A1-2A-BIM cells, Caspase-Glo 3/7 luminescence, 3 h; percent of clofoctol response, vehicle zero; caspase activation, % (concentration not given with the values);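 active means over half of replicate activation scores above 10%, or exactly half above 10 with the replicate mean above 10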
NTR1 ag: NTR1 (human) agonism; P30989; NTR1-U2OS beta-arrestin-GFP spot imaging, agonist mode; activation, % at 20 µM; 330,000 tested, 0.17% active;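 active means activation at or above 40% of the spot to cytoplasm intensity ratio, with at least 20 cells analyzed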;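 further: 0% = DMSO without peptide and 100% = 100 nM NTR1 peptide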
MC4R barr agon: activates human MC4R beta-arrestin recruitment | P32245 | U2OS MC4R beta-arrestin complementation, luminescence; percent of melanotan II response, DMSO zero | activation, % at 8.9 µM | 360,000 tested, 0.98% active;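 active means activation above a per-plate cutoff, the mean activation of sample wells on that plate plus 3 SD, cut at about 8% in these data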
MC4R antagonist: antagonists of human melanocortin 4 receptor (MC4R). P32245. MC4R-expressing cells, MTII-stimulated cAMP, LANCE TR-FRET. inhibition, % at 6.5 µM. 360,000 tested, 0.48% active;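 active means inhibition above its plate's cutoff, the mean of tested wells on that plate plus 3 SD, cut at about 29% in these data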;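 further: 0% = Melanotan II alone and 100% = Melanotan II plus saturating MCL0020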
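material = U2OS cells stably expressing human melanocortin 4 receptor (MC4R) | also added = Melanotan II challenge | dosing = single nominal compound dose of 6.5 µM | detection = TR-FRET with Eu-cAMP and labeled anti-cAMP, 671 nm | replication = singlicate | timing = compound 30 min, challenge 1 h, detection 1 h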
U2OS cAMP counter: U2OS forskolin cAMP inhibition counter-screen; shares compounds with MC4R antagonist; parental U2OS, LANCE TR-FRET; inhibition, % at 6.5 µM; 1,600 tested, 26% active; AID 602193;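 active means mean inhibition over triplicates above the low-control well mean plus 3 SD, set per campaign, cut at about 13% in these data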;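 further: signal is single emission at 671 nm which falls as cellular cAMP rises; 0% = forskolin-stimulated wells and 100% = buffer without forskolin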
MC4R cAMP antag: human MC4R cAMP antagonism confirmation; MC4R-expressing cells, MTII-stimulated cAMP, TR-FRET; inhibition, % at 6.5 µM; shares compounds with MC4R antagonist; 1,600 tested, 27% active; in the data active means inhibition above about 29%;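 further: 0% = agonist stimulated wells alone and 100% = agonist stimulated wells plus saturating reference antagonist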
* marks the source's active call; other numbers are inactive results; . = no result given. The list is not random: actives were taken first. Their share in the collection is about 2.5%.

SMILES | sPLA2-III inh | Granule exo inh | Bfl-1 A1 inh | NTR1 ag | MC4R barr agon | MC4R antagonist | U2OS cAMP counter | MC4R cAMP antag
CCCC/C=C1/[C@H](c2ccccc2)N(C)C2=N[C@@H](c3ccccc3)CC(=O)N21 | 14.1 | . | . | . | . | . | . | .
O=C(Nc1ccccc1)C1=C(c2ccccc2)S(=O)(=O)CCS1(=O)=O | -3.6 | 12.1 | . | . | -1.4 | 46.9* | 27.6* | 36.9*
CC(C)C[C@H](NC1(C(=O)NCCc2c[nH]c3ccccc23)CCN(C)CC1)C(=O)NCCCc1ccccc1 | -52.3 | . | . | . | . | . | . | .
Cc1ccccc1CNC(=O)CN1C(=O)c2ccccc2S1(=O)=O | 1.8 | -12.0 | 0.2 | -0.9 | 0.9 | 29.2* | 2.4 | 0.7
C=CCN1C(=O)[C@H](CC(=O)N2CCCCC2)[C@@]2(C(=O)OCC)CCCC=C12 | 8.4 | . | . | . | . | . | . | .
CCOC(=O)C1CCCN(C(=O)Cn2sc3nc(C)cc(C)c3c2=O)C1 (stereo not given) | . | 84.4* | 0.2 | -1.4 | -1.2 | 41.7* | 10.8 | 30.1*
CCn1c(Cc2cccs2)nnc1SCC(=O)Nc1ccc(OCc2ccccc2)cc1 | -37.6 | . | . | . | . | . | . | .
COc1ccc(OC)c(N(CC(=O)Nc2cccc(C(F)(F)F)c2)S(C)(=O)=O)c1 | -23.1 | 0.8 | 0.0 | -1.5 | -2.3 | 0.8 | . | .
Cc1ccccc1CS(=O)(=O)c1nnc([C@H](CC(C)C)NC(=O)OC(C)(C)C)o1 | 6.9 | 35.6 | -0.6 | 20.5 | -0.8 | 32.9* | 10.5 | 20.4
O=C(COC(=O)CNC(=O)c1cccc(OC(F)F)c1)NCc1ccc2c(c1)OCO2 | 4.6 | -0.7 | 1.4 | -1.3 | -2.2 | 32.7* | 19.6* | 39.6*
CCC(C)NS(=O)(=O)c1ccc(S(=O)(=O)N(CCc2ccc(OC)c(OC)c2)Cc2cccs2)cc1 (stereo not given) | -31.4 | 9.8 | -0.3 | 3.3 | -1.1 | 32.3* | -10.1 | -18.3
CCOC(=O)c1cc(-c2csc(-c3ccc(C(F)(F)F)cc3)n2)on1 | 5.8 | 2.6 | 0.3 | -0.5 | 0.8 | 37.0* | 2.4 | -8.2
Cc1ccc2nc(N(CCCN(C)C)C(=O)CCc3ccccc3)sc2c1 | -24.1 | 7.1 | -0.6 | . | 0.0 | -3.1 | . | .
CCOC(=O)C1(N(CC)CC)Sc2cc(C)ccc2NC1=O (stereo not given) | -17.7 | -1.6 | -0.4 | 0.3 | 0.9 | 12.1 | . | .
Cc1ccc(S(=O)(=O)N2CCCC(C(=O)NCCN3CCC(Cc4ccccc4)CC3)C2)cc1 (stereo not given) | -6.1 | . | . | . | . | . | . | .
O=C(CC1CCCC1)N1CC[C@H]2[C@H](CCCN2Cc2ccccc2)C1 | 1.4 | . | . | . | . | . | . | .
O=C1NC[C@@H](c2ccccc2)OC(=O)[C@@H](Cc2ccc(F)cc2)CC/C=C/C[C@H]1CC(=O)N(CCO)Cc1ccccc1 | -21.2 | 16.2 | -0.5 | 18.6 | -1.6 | 7.1 | . | .
CCN(CC)C(=O)CC[C@@H]1CC[C@]2(CCCN(Cc3ccc(Br)cc3)C2)O1 | 1.3 | . | . | . | . | . | . | .
CC(C)(C)Nc1nc(Cl)nc(N(C#N)CN2C(=O)c3ccccc3S2(=O)=O)n1 | -14.4 | 14.2 | -0.6 | 12.9 | -0.9 | 35.5* | 24.9* | 51.0*
O=C(N[C@H](C(=O)N1CCC[C@H]1C(=O)NC1CCCC1)C1CCCCC1)c1nccs1 | 4.3 | . | . | . | . | . | . | .
CN1CCN(C(=O)/C=C/c2cn(-c3ccccc3)nc2-c2ccc3c(c2)OCCO3)CC1 | -13.9 | 5.4 | 1.9 | 2.1 | -0.7 | 36.0* | 7.0 | 23.4
O=C(COC(=O)c1ccc(Cl)c(Cl)c1)NC1CCCC1 | -3.6 | -12.9 | 2.5 | 1.2 | 0.0 | 3.3 | . | .
COc1cc(/C=C2\C(=N)N3N=C(C)SC3=NC2=O)cc(Cl)c1OCCOc1ccc(NC(C)=O)cc1 | -3.6 | 5.7 | 0.0 | -0.7 | 0.2 | 30.1* | 5.8 | 1.3
O=C(Cc1cccc(NC(=O)C2CCCN(C(=O)C3CC3)C2)c1)Nc1ccc(C(=O)N2CCOCC2)cc1 (stereo not given) | -0.9 | -9.3 | . | . | 0.1 | 0.0 | . | .
COC(=O)c1sc(N2C(=O)C(O)=C(C(=O)c3ccc(C)o3)C2c2ccc(F)cc2)nc1C (stereo not given) | -5.8 | 31.2 | 0.1 | -0.5 | 1.0 | 32.7* | 17.5* | 22.2

From PubChem BioAssay
